The values below come from ChEMBL document CHEMBL3808278, “Design, Synthesis, and Biological Evaluation of Imidazo[1,5-a]quinoline as Highly Potent Ligands of Central Benzodiazepine Receptors” (J Med Chem, 2016).

The species entered for series [1] is Mus musculus. The experiment in a line: Myorelaxant effect in mouse assessed as effect on motor coordination after 30 mins by rotarad test. To be noted: in vivo, 0.5 h. The series is classed as organism-based. The essentials: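 Rota-rod test of motor coordination in mice, with compounds given per os 30 min before testing. Values are mean ± SEM of at least 10 mice.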

Series [2] relates to Mus musculus. The series can be described thus: Antiamnestic activity in mouse assessed as prevention of scopalamine-induced amnesia at 10 mg/kg, po administered 30 mins before test by passive avoidance test. The class given is functional, organism-based. The essentials: (§1)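 Passive avoidance in mice: compounds were given per os 30 min before the test, and scopolamine 1.5 mg kg-1 i.p. immediately after the punishment. Read-out was time recorded during the retention session. Values are mean ± SEM of at least 10 mice, compared with vehicle-treated animals.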

For series [3], the species on record is Bos taurus. The series can be described thus: Selectivity ratio, ratio of Ki for central-type benzodiazepine receptor in bovine cortical membrane to Ki for central-type benzodiazepine receptor in bovine cortical membrane in presence of 50 uM of GABA. The series is classed as cell membranes.
Series [4] has as its system Mus musculus. The series can be described thus: Neurotoxicity in mouse assessed as effect on neurological and muscular abilities at 10 mg/kg, po after 30 mins by Hole-Board test. The series is classed as toxicity, organism-based. To be noted: in vivo, 0.5 h. Put shortly: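 Hole-board test 30 min after oral dosing at 10 mg kg-1 counted movements (motor activity) and head inspections (exploratory activity). Values are mean ± SEM of at least 10 mice, compared with vehicle controls.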

Series [5] is filed under the species Rattus norvegicus. The series can be described thus: Partial agonist activity at central-type benzodiazepine receptor in Sprague-Dawley rat cerebrocortical synaptoneurosomes assessed as increase in 36Cl- influx after 10 secs by liquid-phase scintillation beta-counting method.
A short description of series [6]: Displacement of [3H]-flumazenil from central-type benzodiazepine receptor in bovine cortical membrane after 90 mins by liquid-phase scintillation beta-counting method. The series is classed as cell membranes, Bos taurus. The essentials:
(§2)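 Competition binding against radiolabelled antagonist [3H]flumazenil in cortical membranes (bovine; human where listed); Ki reported as mean ± SEM of three independent determinations.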

Series [7] deals with Mus musculus. The series can be described thus: Anxiolytic activity in mouse assessed as time spent in light box at 10 mg/kg, po administered 30 mins before test by light-dark box test. The class given is functional. The essentials:
(§3)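 Light-dark box in mice measured time in the light compartment. Compounds were given per os 30 min before testing, and diazepam 1 mg kg-1 subcutaneously as reference. Values are mean ± SEM of at least 10 mice, compared with vehicle-treated animals.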

Series [8] deals with Brain. The series can be described thus: Neuroprotective activity against oxygen-glucose deprivation and reoxygenation-induced injury in Sprague-Dawley rat brain cortical slices assessed as maximum recovery in LDH release at 5 uM treated during 90 mins of reperfusion phase measured after 90 mins by spetrophotometric method. The class given is functional. The essentials:
(§4)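 Rat brain cortical slices in ACSF underwent 30 min oxygen/glucose deprivation, then 90 min reoxygenated ACSF (reperfusion). Controls were kept 120 min in ACSF. Compounds (0.1–100 µM) were added only during reperfusion, and LDH release was measured. Data are means ± SEM of at least 4 experiments, analysed by ANOVA with Dunnett post test. The effective concentration is that giving the largest reduction, and recovery is the % reversion at that concentration.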

Series [9] concerns Mus musculus. The series can be described thus: Antiamnestic activity in scopolamine induced mouse amnesia model assessed as time spent in light box at 1 mg/kg, po administered 30 mins before test by passive avoidance test. The series is classed as functional, organism-based. The essentials: as §1
In series [10] the test system is Mus musculus. The experiment in a line: Anxiolytic activity against mouse assessed as increase in time spent in light box at 10 mg/kg, po administered 30 mins before test by light-dark box test. The class given is functional, organism-based. The essentials:
as §3

Series [11] deals with Mus musculus. The experiment in a line: Anxiolytic activity in mouse assessed as increase in time spent in light box at 1 mg/kg, po administered 30 mins before test by light-dark box test. The class given is functional, organism-based. Put shortly: as §3
The species named for series [12] is Rattus norvegicus. The series can be described thus: Antagonist activity at central-type benzodiazepine receptor in Sprague-Dawley rat cerebrocortical synaptoneurosomes assessed as decrease in 36Cl- flow after 10 secs by liquid-phase scintillation beta-counting method.
For series [13], the system named is Brain. The series can be described thus: Neuroprotective activity against oxygen-glucose deprivation and reoxygenation-induced injury in Sprague-Dawley rat brain cortical slices assessed as maximum recovery in LDH release at 50 uM treated during 90 mins of reperfusion phase measured after 90 mins by spetrophotometric method. The series is classed as functional. The essentials:
as §4

The subject of series [14] is Mus musculus. The experiment in a line: Anxiolytic activity in mouse assessed as time spent in light box at 3 mg/kg, po administered 30 mins before test by light-dark box test. The class given is functional. The essentials:
as §3

The test system of series [15] is Mus musculus. The experiment in a line: Anxiolytic activity in po dosed mouse assessed as increase in time spent in light box administered 30 mins before test by light-dark box test. The class given is functional, organism-based. The essentials:
as §3

The subject of series [16] is Mus musculus. The series can be described thus: Antiamnestic activity in scopolamine induced mouse amnesia model assessed as time spent in light box at 3 mg/kg, po administered 30 mins before test by passive avoidance test (reference value: 44.8 +/- 8.1 secs). The class given is functional. The essentials:
as §1

Series [17] is filed under the species Rattus norvegicus. The experiment in a line: Inverse agonist activity at central-type benzodiazepine receptor in Sprague-Dawley rat cerebrocortical synaptoneurosomes assessed as decrease in 36Cl- flow after 10 secs by liquid-phase scintillation beta-counting method.
For series [18], the system named is Mus musculus. The experiment in a line: Anxiolytic activity in mouse assessed as time spent in light box at 30 mg/kg, po administered 30 mins before test by light-dark box test. The class given is functional. The essentials:
as §3

Series [19] has as its system Mus musculus. The experiment in a line: Antiamnestic activity in scopolamine induced mouse amnesia model assessed as time of retention session in light box at 30 mg/kg, po administered 30 mins before test by passive avoidance test (reference value: 44.8 +/- 8.1 secs). The series is classed as functional. The essentials:
as §1

For series [20], the species on record is Bos taurus. The series can be described thus: Displacement of [3H]-flumazenil from central-type benzodiazepine receptor in bovine cortical membrane at 1000 nM after 90 mins by liquid-phase scintillation beta-counting method. The series is classed as cell membranes. Put shortly:
as §2

Series [21] has as its system Mus musculus. The series can be described thus: Anxiolytic activity in mouse assessed as increase in time spent in light box at 1 mg/kg, sc administered 30 mins before test by light-dark box test. The class given is functional, organism-based. Put shortly:
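Mice, light-dark box test for anxiolytic effect; agent given subcutaneously (1 mg kg-1) 30 min before testing; time in light box recorded; mean ± SEM of at least 10 mice; significance vs vehicle-treated mice.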

The test system of series [22] is Mus musculus. The experiment in a line: Antiamnestic activity in scopalamine-induced mouse amnesia model assessed as time spent in light box at 10 mg/kg, po administered 30 mins before test by passive avoidance test (reference value: 44.8 +/- 8.1 secs). The series is classed as functional. Put shortly: as §1

Calls of active or inactive are those of the source. The rule behind the calls is not given here.

In the case of `CCCN(CCC)C(=O)c1c(CC)c2c(C(=O)OC(C)(C)C)ncn2c2ccccc12`, the values for the Activity result in the series listed under Mus musculus [1], with Mus musculus [4] and in the series on Brain [8] were “Non-toxic”, “Non-toxic” and 44.4%, respectively. For the same compound, the result in the series with Mus musculus [2], in the series listed under Rattus norvegicus [5] and with Mus musculus [9] was Active. The Ratio Ki in the series filed under Bos taurus [3] was 1.4. In series [6], this compound yielded a Ki of 5.6 nM. Moreover, the Time in the series with Mus musculus [7] is reported as 172.5 s.

As to `CCCN(CCC)C(=O)c1c(C)c2c(C(=O)OC(C)(C)C)ncn2c2ccccc12`, the Activity result in the series listed under Mus musculus [1] and in the series on Mus musculus [4] was “Non-toxic” in each case. The result in the series with Mus musculus [2], in the series with Mus musculus [10] and with Mus musculus [11] was Active. Moreover, the Ratio Ki in the series listed under Bos taurus [3] came out at 1.1. The same compound displayed a Ki in series [6] of 1 nM. In the series listed under Rattus norvegicus [12], the Antagonist activity entry was “Active”.

Turning to `CCCN(CCC)C(=O)c1c(C)c2c(C(=O)OCC)ncn2c2ccccc12`, the Activity result in the series filed under Mus musculus [1] is reported as “Non-toxic”; in the series with Brain [13] it was 44%; in the series with Mus musculus [4], “Non-toxic”. Also, the outcome in the series with Mus musculus [2], in the series on Mus musculus [10] and in the series listed under Rattus norvegicus [5] was Active. Moreover, the Ratio Ki in the series filed under Bos taurus [3] amounted to 1.3. The compound also registered a Ki in series [6] of 1.5 nM. Also, in the series on Mus musculus [14], the Time amounted to 153.4 s.

In the case of `CCCCN(C)C(=O)c1cc2c(C(=O)OC(C)(C)C)ncn2c2ccccc12`, the values for the Activity entry in the series filed under Mus musculus [1], with Mus musculus [15] and with Mus musculus [4] were “Non-toxic”, “Dose-dependent effect” and “Non-toxic”, respectively. Besides, the result in the series with Mus musculus [2] and in the series filed under Rattus norvegicus [17] was Active. Moreover, in the series filed under Bos taurus [3], the Ratio Ki stood at 0.62. Further, the Time with Mus musculus [16] is 73.5 s; with Mus musculus [7], 167.2 s; in the series on Mus musculus [14] it was 144.8 s. The compound also had an inhibition constant Ki in [6] of 1.8 nM.

For the compound `Cc1c(C(=O)N(C)Cc2ccccc2)c2ccccc2n2cnc(C(=O)OC(C)(C)C)c12`, the Activity entry in the series listed under Mus musculus [1] and in the series on Mus musculus [4] was “Non-toxic” in each case. The result with Mus musculus [2], in the series with Mus musculus [10] and in the series on Mus musculus [11] was inactive. Moreover, the Ratio Ki in the series listed under Bos taurus [3] is 1. For the same compound, the Time entry is on record as “<=139.2 s” in the series with Mus musculus [18] and “<=77.9 s” with Mus musculus [19]. In series [6], this compound gave a Ki of 2.6 nM. In the series filed under Rattus norvegicus [12], the Antagonist activity entry is “Active”.

Compound `Cc1c(-c2ccccc2)c2ccccc2n2cnc(C(=O)N(C)Cc3ccccc3)c12` returned an inhibition in the series listed under Bos taurus [20] of 19%. Moreover, in [6], the inhibition constant Ki is > 1000 nM.

Take `CCOC(=O)c1ncn2c1cc(C(=O)N(C)C)c1ccccc12`: the Activity entry in the series filed under Mus musculus [1] and in the series with Mus musculus [4] was “Non-toxic” in each case. Also, the outcome in the series on Mus musculus [10] and in the series filed under Rattus norvegicus [5] was Active. For the same compound, the Ratio Ki in the series filed under Bos taurus [3] came to 1.3. The same compound came in with a Ki in [6] of 8.2 nM. In the series on Mus musculus [19], the outcome was inactive.

For the compound `CCCN(CCC)C(=O)c1c(CC)c2c(C(=O)OCC)ncn2c2ccccc12`, the Activity result in the series filed under Mus musculus [1] is reported as “Non-toxic”; in the series with Brain [13] it was 44.3%; in the series with Mus musculus [4], “Non-toxic”. Besides, the outcome in the series with Mus musculus [2], in the series on Mus musculus [10] and in the series listed under Rattus norvegicus [5] was Active. For the same compound, the Ratio Ki in the series filed under Bos taurus [3] worked out at 1.5. Moreover, the inhibition constant Ki in series [6] came to 2.5 nM.

Take `CN1C(=O)CN=C(c2ccccc2)c2cc(Cl)ccc21` [DIAZEPAM]: in the series with Mus musculus [21], the result was Active. In the series on Brain [8], the Activity came out at 55.9%.

With `CCCN(CCC)C(=O)c1cc2c(C(=O)OCC)ncn2c2ccc(F)cc12`, the Activity entry in the series listed under Mus musculus [1] and in the series on Mus musculus [4] was “Non-toxic” each time. The result in the series on Mus musculus [2], in the series listed under Rattus norvegicus [17] and in the series on Mus musculus [9] was Active. Also, the Time is on record as 99.6 s in the series on Mus musculus [22] and 181.4 s in the series on Mus musculus [7]. The Ratio Ki in the series listed under Bos taurus [3] was found to be 0.8. In series [6], this compound had an inhibition constant (Ki) of 0.44 nM.
